Test results as given in ChEMBL document CHEMBL4270571, “6-Biphenylmethyl-3-hydroxypyrimidine-2,4-diones potently and selectively inhibited HIV reverse transcriptase-associated RNase H” (Eur J Med Chem, 2018).

What was measured:
[1] = molecular target: Human immunodeficiency virus type 1 reverse transcriptase (Human immunodeficiency virus 1, UniProt Q72547); test: Inhibition of recombinant HIV1 reverse transcriptase RNase H expressed in Escherichia coli JM109 using RNA/DNA duplex substrate HTS1 as substrate
[2] = test system: Human immunodeficiency virus 1; test: Antiviral activity against HIV1 infected in human P4R5 cells assessed as reduction in viral infection preincubated with cells for 24 hrs followed by viral infection measured after 48 hrs by fluorescence based MAGI assay; type: functional, organism-based
In short: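 P4R5 indicator cells were seeded at 4 × 10³ per well in DMEM/10% FBS with puromycin. They were pretreated for 24 h with 1% DMSO or a range of compound concentrations, then infected with HIV-1 at an MOI of 1.25 for another 48 h. Cells were lysed and β-galactosidase was read by fluorescence with MUG substrate. EC50 is given as mean ± SD of at least two independent experiments.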

[3] = molecular target: Human immunodeficiency virus type 1 integrase (Human immunodeficiency virus 1, UniProt Q7ZJM1); test: Inhibition of HIV integrase strand transfer activity expressed in Escherichia coli BL21 (DE3) using 5' biotin ATGTGGAAAATCTCTAGCA primer annealed with ACTGCTAGAGATTTTCCACAT 3' Cy5 template preincubated for 10 mins followed by primer/template addition measured after 30 mins by fluorescence assay
Sequence of Human immunodeficiency virus type 1 integrase (Q7ZJM1 whole entry): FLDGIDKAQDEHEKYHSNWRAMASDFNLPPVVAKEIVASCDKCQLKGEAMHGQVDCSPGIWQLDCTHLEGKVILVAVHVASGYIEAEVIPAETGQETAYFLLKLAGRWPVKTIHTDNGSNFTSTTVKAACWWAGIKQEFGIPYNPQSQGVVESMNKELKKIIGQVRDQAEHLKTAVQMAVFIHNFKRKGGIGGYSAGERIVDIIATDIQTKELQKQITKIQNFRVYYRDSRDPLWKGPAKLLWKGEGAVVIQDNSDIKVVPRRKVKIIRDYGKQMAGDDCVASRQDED
In short: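 Purified HIV integrase in 10 mM HEPES pH 7.5, 10% glycerol, 10 mM MnCl₂, 1 mM DTT, with compounds in duplicate at 0.13–100 (final), 10 min at 25 °C. 500 nM biotin/Cy5 oligo duplex added, 30 min at 37 °C, EDTA quench. Products captured on streptavidin beads, washed, NaOH-denatured, formamide-eluted, read at 635/675.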

[4] = Cytotoxicity against human P4R5 cells assessed as reduction in cell viability after 72 hrs by XTT assay; type: cell-based
In short: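 P4R5 cells seeded at 4 × 10³ per well in DMEM/10% FBS with puromycin ([…]). Cells treated with 1% DMSO or varying compound concentrations for 72 h, then viability read by XTT kit. CC50 = concentration giving 50% cell death, mean from at least two independent experiments.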

Gag-Pol polyprotein = Gag-Pol polyprotein (Human immunodeficiency virus type 1 group M subtype B (isolate HXB2)(HIV-1), UniProt P04585); test: Inhibition of recombinant HIV1 reverse transcriptase polymerase expressed in Escherichia coli JM109 assessed as decrease in extension of 18 nucleotide DNA primer annealed to 100 nucleotide DNA template measured after 30 mins; design: species or system Human immunodeficiency virus 1
In short: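 18-nt DNA primer annealed to 100-nt DNA template (40 nM) was extended by 20 nM RT with dNTPs in 50 mM Tris pH 7.8, 50 mM NaCl, 1% DMSO, with increasing compound concentrations. Reactions were started with 6 mM MgCl₂, run 30 min at 37 °C, and stopped with EDTA. dsDNA formed was quantified by fluorescent dye (ex/em 504/531 nm), and dose-response data were fitted to a logistic curve.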

[5] = Selectivity ratio of CC50 for human P4R5 cells to EC50 for HIV1 infected in human P4R5 cells; type: toxicity, cell-based
In short: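 P4R5 indicator cells, 4 × 10³ per well in DMEM/10% FBS with puromycin. […] Cytotoxicity arm: uninfected cells, compound for 72 h, XTT read-out; CC50 is 50% cell death. Each value is mean ± SD of ≥2 independent experiments.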

SMILES | IC50 [1] [µM] | EC50 [2] [µM] | IC50 [3] [µM] | CC50 [4] [µM] | IC50 (Gag-Pol polyprotein) [µM] | Ratio CC50/EC50 [5]
CC(C)c1c(Cc2ccc(F)cc2)n(COCc2ccc(F)cc2)c(=O)n(O)c1=O | 6.2 | – | – | – | – | –
CC(C)c1c(Cc2ccccc2)n(COCc2ccccc2)c(=O)n(O)c1=O | 2.5 | – | – | – | – | –
CC(C)c1c(Cc2ccccc2)n(COCc2ccc(F)cc2)c(=O)n(O)c1=O | 2.1 | – | – | – | – | –
CCOCn1c(Cc2ccccc2)c(C(C)C)c(=O)n(O)c1=O | 6.8 | – | – | – | – | –
CCOCn1c(Cc2ccc(F)cc2)c(C(C)C)c(=O)n(O)c1=O | > 25 | – | – | – | – | –
CC(C)c1c(Cc2ccccc2)n(COCc2ccc(F)cc2F)c(=O)n(O)c1=O | 1.8 | – | – | – | – | –
CC(C)c1c(Cc2ccccc2)n(COCc2cccc(Cl)c2F)c(=O)n(O)c1=O | 0.9 | – | – | – | – | –
CC(C)c1c(Cc2ccccc2)n(COCc2ccc(F)cc2)c(=O)n(C)c1=O | 7 | – | – | – | – | –
COn1c(=O)c(C(C)C)c(Cc2ccccc2)n(COCc2ccc(F)cc2)c1=O | 11 | – | – | – | – | –
CC(C)c1c(Cc2ccccc2)n(COCCc2ccc(F)cc2)c(=O)n(O)c1=O | 2.8 | – | – | – | – | –
CC(C)c1c(Cc2ccccc2)n(COCCCCc2ccc(F)cc2)c(=O)n(O)c1=O | 1.8 | – | – | – | – | –
CC(C)c1c(Cc2ccccc2)n(CCc2ccc(F)cc2)c(=O)n(O)c1=O | 6.6 | – | – | – | – | –
CC(C)c1c(Cc2ccccc2)n(CCCc2ccc(F)cc2)c(=O)n(O)c1=O | 3.8 | – | – | – | – | –
CC(C)c1c(Cc2ccccc2)n(CCCCc2ccc(F)cc2)c(=O)n(O)c1=O | 0.9 | – | – | – | – | –
CCc1c(Cc2ccccc2)c(=O)n(O)c(=O)n1COCc1ccc(F)cc1 | 15 | – | – | – | – | –
CC(C)c1c(Cc2ccc(F)cc2)n(Cc2ccccc2)c(=O)n(O)c1=O | 10 | – | – | – | – | –
CC(C)c1c(Cc2ccc(F)cc2)n(Cc2ccc(F)cc2)c(=O)n(O)c1=O | 13 | – | – | – | – | –
CC(C)c1c(Cc2ccccc2)n(Cc2ccccc2)c(=O)n(O)c1=O | 15 | – | – | – | – | –
Cc1cc(-c2ccc(Cc3cc(=O)n(O)c(=O)[nH]3)cc2)ccc1F | 0.011 | > 20 | > 100 | > 100 | > 10 | –
O=c1cc(Cc2ccc(Br)cc2)[nH]c(=O)n1O | 0.011 | > 20 | > 100 | 64 | > 10 | –
CCOCn1c(Cc2ccc(-c3ccccc3)cc2)cc(=O)n(O)c1=O | > 5 | > 20 | – | > 100 | – | –
O=c1cc(Cc2ccc(-c3ccc(C(F)(F)F)cc3C(F)(F)F)cc2)[nH]c(=O)n1O | 0.085 | > 20 | > 100 | > 100 | > 10 | –
O=c1cc(Cc2cccc(-c3cccc(Cl)c3)c2)[nH]c(=O)n1O | 0.02 | 11 | > 100 | 62 | 10 | 4 to 6
O=c1cc(Cc2ccc(-c3ccc(Cl)c(F)c3)cc2)[nH]c(=O)n1O | 0.0094 | 15 | > 100 | 59 | > 10 | –

SMILES | IC50 [1] [µM] | EC50 [2] [µM] | IC50 [3] [µM] | CC50 [4] [µM] | IC50 (Gag-Pol polyprotein) [µM] | Ratio CC50/EC50 [5]
O=c1cc(Cc2ccc(-c3ccc(C(F)(F)F)cc3)cc2)[nH]c(=O)n1O | 0.047 | 16 | > 100 | > 100 | > 10 | –
O=c1cc(Cc2cccc(-c3cccc(C(F)(F)F)c3)c2)[nH]c(=O)n1O | 0.037 | > 20 | > 100 | > 100 | > 10 | –
O=c1cc(Nc2ccc(-c3ccccc3)cc2)[nH]c(=O)n1O | – | – | – | – | 2 | –
CCOCn1c(Cc2ccc(-c3cc(OC)cc(OC)c3)cc2)c(C)c(=O)n(O)c1=O | 6.7 | – | – | – | – | –
O=c1cc(Cc2ccc(-c3ccccc3)cc2)[nH]c(=O)n1O | 0.016 | 10 | > 100 | 11 | > 10 | –
O=c1cc(Cc2ccc(-c3cccc(F)c3)cc2)[nH]c(=O)n1O | 0.028 | 12 | > 100 | 24 | > 10 | –
COc1ccc(-c2cccc(Cc3cc(=O)n(O)c(=O)[nH]3)c2)cc1F | 0.0077 | 12 | > 100 | 20 | > 10 | –
O=c1cc(Cc2ccc(-c3ccc(F)cc3F)cc2)[nH]c(=O)n1O | 0.015 | 5.6 | > 100 | 11 | > 10 | –
O=c1cc(Cc2cccc(-c3ccc(Cl)cc3)c2)[nH]c(=O)n1O | 0.012 | 7.6 | > 100 | 27 | > 10 | 4 to 6
CCOCn1c(Cc2ccc(-c3ccc(C(F)(F)F)cc3)cc2)cc(=O)n(O)c1=O | 2.1 | – | – | – | – | –
COc1ccc(-c2ccc(Cc3cc(=O)n(O)c(=O)[nH]3)cc2)cc1F | 0.0076 | 11 | > 100 | 49 | > 10 | 4 to 6
O=c1cc(Cc2cccc(Br)c2)[nH]c(=O)n1O | 0.013 | > 20 | > 100 | 63 | > 10 | –
O=c1cc(Cc2ccc(-c3cccc(Cl)c3)cc2)[nH]c(=O)n1O | 0.016 | > 20 | > 100 | > 100 | > 10 | –
O=c1cc(Cc2cccc(-c3cc(Cl)cc(C(F)(F)F)c3)c2)[nH]c(=O)n1O | 0.038 | 20 | > 100 | > 100 | > 10 | –
CCc1c(-c2ccc(F)cc2)n(COCc2ccc(F)cc2)c(=O)n(O)c1=O | 17 | – | – | – | – | –
CCOCn1c(Cc2ccc(-c3ccc(C#N)cc3)cc2)c(C)c(=O)n(O)c1=O | 5.2 | – | – | – | – | –
O=c1cc(Cc2ccc(-c3cccc(C(F)(F)F)c3)cc2)[nH]c(=O)n1O | 0.025 | > 20 | > 100 | > 100 | > 10 | –
O=c1cc(Cc2ccc(-c3cc(Cl)cc(C(F)(F)F)c3)cc2)[nH]c(=O)n1O | 0.015 | > 20 | > 100 | > 100 | > 10 | –
Cc1cc(-c2cccc(Cc3cc(=O)n(O)c(=O)[nH]3)c2)ccc1F | 0.0088 | 12 | > 100 | 37 | > 10 | –
O=c1cc(Cc2cccc(-c3ccccc3)c2)[nH]c(=O)n1O | 0.016 | 9.6 | > 100 | 16 | > 10 | –
CCOCn1c(Cc2ccc(-c3ccccc3)cc2)c(C)c(=O)n(O)c1=O | 6.2 | – | – | – | – | –
CCOCn1c(Cc2ccc(-c3ccc(Cl)c(F)c3)cc2)cc(=O)n(O)c1=O | 0.43 | – | – | – | – | –
O=c1cc(Cc2ccc(-c3ccc(Cl)cc3Cl)cc2)[nH]c(=O)n1O | 0.0092 | 13 | > 100 | > 100 | > 10 | –
O=c1cc(Cc2cccc(-c3cccc(F)c3)c2)[nH]c(=O)n1O | 0.018 | 9.9 | > 100 | 14 | > 10 | –
